The source made the active and inactive calls. No cut-off for these calls is given here.
Experiments:
[1] = target: T1, Acyl-CoA desaturase 1 (Mus musculus, UniProt P13516); test: Inhibition of SCD1 in ICR mouse liver microsome using [9,10 3H]- stearoyl-Coenzyme A substrate assessed as decreased production of tritiated water after 20 min by scintillation counting analysis
T1 sequence (P13516 whole entry): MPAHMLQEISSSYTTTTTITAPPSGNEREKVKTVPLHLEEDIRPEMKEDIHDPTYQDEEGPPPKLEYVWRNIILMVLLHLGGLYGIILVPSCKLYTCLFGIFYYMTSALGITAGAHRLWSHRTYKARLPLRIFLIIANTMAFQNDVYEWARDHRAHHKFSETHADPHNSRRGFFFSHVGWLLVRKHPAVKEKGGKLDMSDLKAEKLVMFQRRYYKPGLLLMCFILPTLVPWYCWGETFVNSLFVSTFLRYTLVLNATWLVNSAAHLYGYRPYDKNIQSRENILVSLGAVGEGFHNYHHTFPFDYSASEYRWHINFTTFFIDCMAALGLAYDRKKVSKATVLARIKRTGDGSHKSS

[2] = Apparent permeability from basolateral to apical side in human Caco2 cells; type: ADME, cell-based; conditions: Caco-2
Outline: (§1)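 Caco-2 monolayers; apparent permeability a-to-b and b-to-a reported in 10⁻⁶ cm/s.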

[3] = Metabolic stability in rat liver microsome after 30 mins by LC/MS/MS analysis; type: ADME; conditions: liver microsomes, read-out: Stability
Outline: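 Compound incubated 30 min with rat liver microsomes; percent parent remaining by LC/MS/MS.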

[4] = target: Acyl-CoA (8-3)-desaturase (Rattus norvegicus) (UniProt Q920R3); test: Inhibition of delta5 desaturase in Sprague-Dawley rat liver microsome at 10 uM; type: microsomes
Chain of Acyl-CoA (8-3)-desaturase (Rattus norvegicus) (Q920R3 whole entry, looked up): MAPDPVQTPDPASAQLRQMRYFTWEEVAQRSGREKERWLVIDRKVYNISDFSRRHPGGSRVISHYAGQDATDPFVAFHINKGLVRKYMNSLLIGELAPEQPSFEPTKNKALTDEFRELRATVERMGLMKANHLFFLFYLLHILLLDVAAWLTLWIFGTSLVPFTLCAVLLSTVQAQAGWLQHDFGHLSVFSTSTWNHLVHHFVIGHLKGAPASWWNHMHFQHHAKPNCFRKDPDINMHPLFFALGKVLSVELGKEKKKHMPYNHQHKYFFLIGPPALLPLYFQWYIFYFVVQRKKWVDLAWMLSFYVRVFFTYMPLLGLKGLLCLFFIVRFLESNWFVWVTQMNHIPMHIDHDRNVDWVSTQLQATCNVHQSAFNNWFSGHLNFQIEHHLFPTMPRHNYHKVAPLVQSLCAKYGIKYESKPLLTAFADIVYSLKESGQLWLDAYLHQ

[5] = target: Acyl-CoA 6-desaturase (Rattus norvegicus) (UniProt Q9Z122); test: Inhibition of delta6 desaturase in Sprague-Dawley rat liver microsome using cis,cis-9,12-octadecadienoic acid substrate at 10 uM
Chain of Acyl-CoA 6-desaturase (Rattus norvegicus) (Q9Z122 whole entry, looked up): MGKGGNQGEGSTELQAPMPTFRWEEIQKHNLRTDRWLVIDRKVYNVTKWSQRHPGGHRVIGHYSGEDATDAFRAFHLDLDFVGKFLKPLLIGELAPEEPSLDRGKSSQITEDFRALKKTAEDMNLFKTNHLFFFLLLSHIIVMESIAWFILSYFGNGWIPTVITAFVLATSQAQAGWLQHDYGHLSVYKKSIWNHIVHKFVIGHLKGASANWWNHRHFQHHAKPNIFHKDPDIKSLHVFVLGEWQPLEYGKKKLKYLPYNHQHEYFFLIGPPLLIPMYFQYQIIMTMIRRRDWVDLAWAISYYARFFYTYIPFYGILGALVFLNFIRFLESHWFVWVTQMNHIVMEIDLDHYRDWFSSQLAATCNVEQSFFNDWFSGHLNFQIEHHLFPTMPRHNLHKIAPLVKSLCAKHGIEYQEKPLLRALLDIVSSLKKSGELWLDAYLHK

[6] = Apparent permeability from apical to basolateral side in human Caco2 cells; type: ADME, cell-based; conditions: Caco-2
Outline: as §1

[7] = tested on: Rattus norvegicus; test: In vivo inhibition of SCD1 in Lewis rat liver microsome at 15 mg/kg, ip administered qd for 2 days; type: functional; conditions: 48 h, route intraperitoneal
Outline: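 Lewis rats fed high-carbohydrate diet for one week, fasted 4 h, then dosed orally (0.1–1 mg/kg in 0.2% Tween 20/1% CMC; n = 4), killed 4 h later; ip arm 15 mg/kg once daily for two days. Liver microsomes prepared, SCD1 activity measured by tritiated water release from [9,10-3H]stearoyl-CoA. Mean ± SD of at least four rats.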

SMILES | IC50 [1] [nM] | Papp B→A [2] [×10⁻⁶ cm/s] | remaining at 0.5 h [3] [%] | inhibition [4] | inhibition [5] | Papp A→B [6] [×10⁻⁶ cm/s] | inhibition in vivo at 15 mg/kg [7] [%]
CC(C)(O)CCNC(=O)c1ccc(N2CCN(C(=O)c3ccccc3C(F)(F)F)CC2)nn1 | 10000 |  |  |  |  |  | 
O=C(NCCc1ccccc1)c1ccc(N2CCN(C(=O)c3ccccc3C(F)(F)F)CC2)nn1 |  | 15 | 56 | inactive | inactive | 16 | 
O=C(NC[C@H](O)c1ccccc1)c1ccc(N2CCN(C(=O)c3ccccc3C(F)(F)F)CC2)nn1 |  | 28 | 92 | inactive | inactive | 22 | 
O=C(NCc1cocn1)c1ccc(N2CCN(C(=O)c3ccccc3C(F)(F)F)CC2)nn1 | 272 |  |  |  |  |  | 
CCCCCCCNC(=O)c1ccc(N2CCN(C(=O)c3ccccc3C(F)(F)F)CC2)nn1 | 18 |  |  | inactive | inactive |  | 
O=C(NCc1ccc(C(F)(F)F)o1)c1ccc(N2CCN(C(=O)c3ccccc3C(F)(F)F)CC2)nn1 | 31 | 18 | 78 | inactive | inactive | 18 | 
O=C(NCCCCC1CC1)c1ccc(N2CCN(C(=O)c3ccccc3C(F)(F)F)CC2)nn1 |  | 17 | 42 | inactive | inactive | 13 | 
Cc1cnc(CNC(=O)c2ccc(N3CCN(C(=O)c4ccccc4C(F)(F)F)CC3)nn2)cn1 | 33 |  |  | inactive | inactive |  | 
O=C(NCCC1CC1)c1ccc(N2CCN(C(=O)/C=C\C(F)(F)F)CC2)nn1 | > 10000 |  |  |  |  |  | 
O=C(NCCC1CC1)c1ccc(N2CCN(C(=O)c3cccc(F)c3C(F)(F)F)CC2)nn1 | 58 | 26 | 72 | inactive | inactive | 20 | 
O=C(NCCCc1ccccc1)c1ccc(N2CCN(C(=O)c3ccccc3C(F)(F)F)CC2)nn1 | 69 |  |  | inactive | inactive |  | 
CN(C)c1ccccc1C(=O)N1CCN(c2ccc(C(=O)NCCC3CC3)nn2)CC1 | 920 |  |  |  |  |  | 
CC(C)CCNC(=O)c1cnc(N2CCN(C(=O)c3ccccc3C(F)(F)F)CC2)nc1 | > 10000 |  |  |  |  |  | 
CN(C)c1ccc(Cl)c(C(=O)N2CCN(c3ccc(C(=O)NCCC4CC4)nn3)CC2)c1 | > 10000 |  |  |  |  |  | 
CC(C)CCNC(=O)c1ccc(N2CCN(C(=O)c3ccccc3C(F)(F)F)CC2)nc1 | 78 |  |  |  |  |  | 
CCCCCNC(=O)c1ccc(N2CCN(C(=O)c3ccccc3C(F)(F)F)CC2)nn1 | 25 | 22 | 49 | inactive | inactive | 22 | 
O=C(NCc1ccn[nH]1)c1ccc(N2CCN(C(=O)c3ccccc3C(F)(F)F)CC2)nn1 | > 1000 |  |  |  |  |  | 
CCOCCNC(=O)c1ccc(N2CCN(C(=O)c3ccccc3C(F)(F)F)CC2)nn1 | 1250 |  |  |  |  |  | 
O=C(NCc1ncco1)c1ccc(N2CCN(C(=O)c3ccccc3C(F)(F)F)CC2)nn1 | 500 |  |  |  |  |  | 
CCCCCCNC(=O)c1ncc(N2CCN(C(=O)c3ccccc3C(F)(F)F)CC2)cn1 | 1200 |  |  |  |  |  | 
Cc1ccc(CNC(=O)c2ccc(N3CCN(C(=O)c4ccccc4C(F)(F)F)CC3)nn2)o1 | 15 | 23 | 37 | inactive | inactive | 25 | < 30

SMILES | IC50 [1] [nM] | Papp B→A [2] [×10⁻⁶ cm/s] | remaining at 0.5 h [3] [%] | inhibition [4] | inhibition [5] | Papp A→B [6] [×10⁻⁶ cm/s] | inhibition in vivo at 15 mg/kg [7] [%]
COc1ccc(Br)c(C(=O)N2CCN(c3ccc(C(=O)NCCCc4ccccc4)cn3)CC2)c1 | 5100 |  |  |  |  |  | 
CC(CNC(=O)c1ccc(N2CCN(C(=O)c3ccccc3C(F)(F)F)CC2)nn1)c1ccccc1 (stereo not given) | 150 |  |  | inactive | inactive |  | 
Cc1ccc(C)c(C(=O)N2CCN(c3ccc(C(=O)NCCC4CC4)nn3)CC2)c1 | 942 |  |  |  |  |  | 
O=C(NCCC1CC1)c1ccc(N2CCN(C(=O)C3CC3C(F)(F)F)CC2)nn1 (stereo not given) | > 1000 |  |  |  |  |  | 
CC(C)CCNC(=O)c1ccc(N2CCN(C(=O)c3ccccc3C(F)(F)F)CC2)cn1 | 220 |  |  |  |  |  | 
O=C(NCc1ccccc1)c1ccc(N2CCN(C(=O)c3ccccc3C(F)(F)F)CC2)nn1 | 6 | 34 | 97 | inactive | inactive | 34 | 
O=C(NCCCC1CC1)c1ccc(N2CCN(C(=O)c3ccccc3C(F)(F)F)CC2)nn1 | 34 | 30 | 63 | inactive | inactive | 32 | > 60
CC1CCCCC1C(=O)N1CCN(c2ccc(C(=O)NCCC3CC3)nn2)CC1 (stereo not given) | 680 |  |  |  |  |  | 
O=C(NCCC1CC1)c1ccc(N2CCN(C(=O)c3ccccc3C(=O)O)CC2)nn1 | > 10000 |  |  |  |  |  | 
O=C(NCCC1CC1)c1ccc(N2CCN(C(=O)c3cc(F)ccc3F)CC2)nn1 | 3110 |  |  |  |  |  | 
COc1ccc(F)cc1C(=O)N1CCN(c2ccc(C(=O)NCCC3CC3)nn2)CC1 | 710 |  |  |  |  |  | 
O=C(Nc1ccccn1)c1ccc(N2CCN(C(=O)c3ccccc3C(F)(F)F)CC2)nn1 | 1400 |  |  |  |  |  | 
O=C(NC[C@@H](O)c1ccccc1)c1ccc(N2CCN(C(=O)c3ccccc3C(F)(F)F)CC2)nn1 |  | 29 | 82 | inactive | inactive | 23 | > 60
O=C(NCCC1CC1)c1ccc(N2CCN(C(=O)c3ccccc3F)CC2)nn1 | > 1000 |  |  |  |  |  | 
O=C(NCc1ccccn1)c1ccc(N2CCN(C(=O)c3ccccc3C(F)(F)F)CC2)nn1 | 352 |  |  |  |  |  | 
O=C(NCCC1CC1)c1ccc(N2CCN(C(=O)c3ccc(F)cc3C(F)(F)F)CC2)nn1 | 21 | 22 | 69 | inactive | inactive | 22 | > 60
CCCCCCNC(=O)c1ccc(N2CCN(C(=O)c3ccccc3C(F)(F)F)CC2)nn1 | 21 | 18 | 14 | inactive | inactive | 20 | 
N#Cc1ccccc1C(=O)N1CCN(c2ccc(C(=O)NCCC3CC3)nn2)CC1 | > 1000 |  |  |  |  |  | 
O=C(Nc1ccccc1)c1ccc(N2CCN(C(=O)c3ccccc3C(F)(F)F)CC2)nn1 | 83 | 10 | 9 | inactive | inactive | 13 | 
CC(C)CCNC(=O)c1cnc(N2CCN(C(=O)c3ccccc3C(F)(F)F)CC2)cn1 | > 10000 |  |  |  |  |  | 
O=C(NCc1nccs1)c1ccc(N2CCN(C(=O)c3ccccc3C(F)(F)F)CC2)nn1 | 32 | 29 | 79 | inactive | inactive | 29 | 

From ChEMBL document CHEMBL2311383, “Discovery of piperazin-1-ylpyridazine-based potent and selective stearoyl-CoA desaturase-1 inhibitors for the treatment of obesity and metabolic syndrome” (J Med Chem, 2013)
